The list is not random: actives were taken first. Their share in the collection is about 1.7%.
IDE inh: inhibits human insulin-degrading enzyme in HEK cells | P14735 | FAbetaB cleavage, fluorescence polarization | inhibition, % at 5.59 µM | hit rate 0.41% among 320,000;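 active = percent inhibition above the average of all tested compounds plus 3 SD, set per screening campaign, cut at about 16% in these data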;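 note: IDE supplied by intact live HEK cells; FP after avidin binding of uncleaved biotin substrate so inhibition keeps polarization high; 0% = DMSO wells and 100% = 60 µM reference IDE inhibitor Ii1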
IDE act: activators of human insulin-degrading enzyme in cells | activation, % at 5.96 µM | hit rate 0.073% among 340,000 | HEK cells, FAbeta-B cleavage, fluorescence polarization; 0% vehicle, 100% cell-free pure enzyme wells;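 active = activation above the mean of all tested compounds plus 3 SD, set per screening campaign, cut at about 17% in these data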
CSN deneddyl inh: blocks human CSN-mediated cullin deneddylation | Q92905 | Purified CSN, SCF-Nedd8-OG deneddylation, fluorescence polarization | inhibition, % at 12.5 µM | hit rate 0.38% among 360,000;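 active = pattern-corrected inhibition above about 35%, with an unprinted fluorescence ratio check between 0.5 and 1.5, limit read from the data, passing the limit was not always enough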;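 note: 0% = enzyme with substrate and 100% = substrate without enzyme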
Target sequence (Q92905 whole entry, looked up, one chain of several): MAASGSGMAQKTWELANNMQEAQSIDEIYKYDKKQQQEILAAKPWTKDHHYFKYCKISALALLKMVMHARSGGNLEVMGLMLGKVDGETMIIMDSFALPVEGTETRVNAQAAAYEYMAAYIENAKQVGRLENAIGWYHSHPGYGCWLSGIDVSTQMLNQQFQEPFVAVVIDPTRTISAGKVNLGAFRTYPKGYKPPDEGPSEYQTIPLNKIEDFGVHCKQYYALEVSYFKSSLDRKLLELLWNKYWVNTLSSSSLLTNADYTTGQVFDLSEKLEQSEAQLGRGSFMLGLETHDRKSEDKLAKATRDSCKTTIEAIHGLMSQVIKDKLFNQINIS
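Material: purified human Csn5 enzyme expressed in HEK293T cells / Medium: Tris buffer pH 7.5, NaCl, DTT, Tween-20, trehalose, ovalbumin / Compound dosing: 12.5 µM single point / Schedule: 90 min incubation of compound, enzyme and substrate at room temperature / Signal: fluorescence polarization of the substrate / Control set: no-enzyme wells high, enzyme-with-substrate wells low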
TPT1 inh: inhibitors of Candida albicans tRNA 2'-phosphotransferase TPT1; recombinant caTPT1, FP RNA substrate dephosphorylation; inhibition, % at 5 µM; hit rate 0.81% among 300,000;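 active = inhibition above the mean of all tested compounds plus 3 SD, set per screening campaign, cut at about 24% in these data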;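 note: plate controls were DMSO alone for no effect and ferristatin control at 100 nM for full effect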
HNF4A DNA FP: change in binding of human HNF4 alpha to DNA. activity change, % at 10 µM. hit rate 0.3% among 360,000. P41235. HNF4a-FITC DNA binding, fluorescence polarization, 1 h; in the data active = activity change above about 30%, passing the limit was not always enough
Tb MetRS inh: Trypanosoma brucei MetRS inhibition. purified T. brucei MetRS, ATP depletion, Kinase-Glo luminescence. inhibition, % at 11.9 µM. hit rate 0.4% among 360,000. AID 624268;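 active = inhibition above a per-plate cutoff of the control wells' mean inhibition plus 3 SD, cut at about 5.5% in these data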;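 note: 0% = DMSO wells median and 100% = median of wells with control inhibitor compound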
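Material: T. brucei methionyl-tRNA synthetase, purified; reagent: substrates ATP, L-methionine and bulk Escherichia coli tRNA; dosing: 11.9 µM single point; timing: 15 min plus 2 h at 25 °C; detection: luminescence of leftover ATP; evaluation: % inhibition; control set: DMSO-only wells as low control; replicates: singlicate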
TPT1 inh confirm: confirmation of Candida albicans TPT1 inhibitors; shares compounds with TPT1 inh; recombinant caTPT1, fluorescence polarization, RNase T1 coupled; inhibition, % at 5 µM; hit rate 74% among 2,400;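 active = inhibition above the primary screen limit, the mean inhibition of all tested compounds plus 3 SD, cut at about 25% in these data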
RNase T1 inh: RNase T1 inhibition in TPT1 counter-screen. RNase T1 cleavage, fluorescence polarization, 1536-well. hit rate 83% among 2,400. shares compounds with TPT1 inh. AID 2153. inhibition, % at 5 µM;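 active = inhibition above the solvent-only control well mean plus 3 SD, limit set per screening run, cut at about 23% in these data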;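 note: plate controls were DMSO wells with enzyme for no effect and wells without RNase T1 for full effect; inhibitors block cleavage so intact labeled substrate keeps polarization high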
Target sequence (P00651 whole entry, looked up): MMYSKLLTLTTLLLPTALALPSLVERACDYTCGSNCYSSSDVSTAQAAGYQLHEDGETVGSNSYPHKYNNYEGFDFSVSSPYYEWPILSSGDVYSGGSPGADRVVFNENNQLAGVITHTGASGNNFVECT
Starred values were filed as active, the others as inactive; nt = no result shown.

SMILES | IDE inh | IDE act | CSN deneddyl inh | TPT1 inh | HNF4A DNA FP | Tb MetRS inh | TPT1 inh confirm | RNase T1 inh
Cc1cc(-c2ccccc2)nc2oc(C(=O)NN)c(N)c12 | -2 | 2 | -7 | 0 | 4 | 0 | nt | nt
O=C(COC(=O)c1ccccc1SCC(=O)N1CCCC1)NCc1ccccc1 | 2 | 5 | 1 | 2 | 2 | 0 | nt | nt
CC(C)Cc1nc2ccccc2[nH]1 | 3 | 7 | 3 | -2 | -1 | 0 | nt | nt
CCOC(=O)c1c(CC(C)C)csc1/N=C/C1C(=O)CC(C)(C)CC1=O | -1 | -5 | 36* | 61* | -3 | 0 | 12 | 15
O=[N+]([O-])c1ccc(/C=N/Nc2ccnc3cc(Cl)ccc23)o1 | 1 | -4 | 10 | 68* | 14 | 0 | 62* | 78*
CSc1ccc(CN2CCN(C(=O)CC(C)C)CC2)cc1 | 7 | 1 | 1 | 26* | -4 | 0 | 7 | 12
O=C(/C=C/c1ccc2ccccc2n1)c1cc(Cl)ccc1O | 7 | 1 | 18 | 44* | 27 | 0 | 46* | 59*
NC(=O)Cn1cc(/C=N/NC(=O)c2ccc(Cn3cc(Cl)cn3)o2)c(-c2ccccc2)n1 | nt | 1 | 3 | nt | -1 | 0 | nt | nt
O=C1CCCN1CCCNc1nc(NCc2cccs2)nc2ccsc12 | nt | nt | 0 | nt | -1 | 2 | nt | nt
CN(CC(=O)Nc1ccccc1Cl)C(=O)CCSc1ccc(F)cc1 | 1 | 3 | 3 | -4 | -2 | 0 | nt | nt
N#Cc1cnc(SCCc2ccccc2)nc1N | 5 | -4 | 7 | 39* | 17 | 0 | 32* | 42*
COCCCn1c(O)c(/C=C2\N=C(C#N)C(=Nc3ccc(C)cc3)O2)sc1=S | 10 | -12 | 20 | 79* | 110 | 0 | 80* | 85*
CCc1ccc(N=C2NC(=O)/C(=C/c3cc(OC)c(O)c(OC)c3)S2)cc1 | nt | -47 | 30 | nt | 14 | 1 | nt | nt
O=C(NNC(=O)c1ccccc1-n1cccc1)c1cncc(Br)c1 | 2 | 0 | 2 | nt | 1 | 0 | nt | nt
Cc1ccc(C(=O)O)cc1N1C(=O)c2cccc3c([N+](=O)[O-])ccc(c23)C1=O | 6 | 1 | 13 | -12 | -33 | 0 | nt | nt
O=c1c(Cc2ccc(F)cc2)c(O)ccn1Cc1ccc(Cl)cc1Cl | 2 | 4 | -5 | -4 | -1 | -1 | nt | nt
CC(C)(C)c1ccc(C(=O)N2[C@H](COCc3ccccc3)C=CS2(=O)=O)cc1 | nt | nt | 2 | nt | 0 | -1 | nt | nt
CCN1C(=O)/C(=C2/Sc3ccccc3N2CC)S/C1=N\c1ncn[nH]1 | 3 | -2 | 136 | 36* | 22 | 0 | 57* | 69*
CCOc1ccc(C2C(C#N)=C(N)SC(N)=C2C#N)cc1OC | 20* | nt | nt | 115* | nt | nt | 39* | 56*
O=[N+]([O-])C(/C=C(\Cl)[N+](=O)[O-])=C1N(Cc2ccc(Cl)nc2)CCN1Cc1ccc(Cl)nc1 | 1 | -1 | 7 | 40* | 0 | 0 | 51* | 70*
O=C(O)CCCN1C(=O)/C(=C\c2ccc(-c3nc4ccccc4s3)o2)SC1=S | 13 | -14 | 117 | 30* | 26 | 0 | 48* | 75*
Cc1nc2c3cc(F)ccc3n(Cc3ccc(F)cc3)c2s1 | 1 | 2 | 6 | 1 | -3 | -1 | nt | nt
CCOC(=O)NC(=O)/C(C#N)=C/c1ccc(N(C)C)cc1 | 2 | nt | 34 | 99* | 56* | 0 | 115* | 125*

Screening results (PubChem BioAssay)
